Hits are enriched below; roughly 3% of the tested compounds scored in any of these assays.
Yeast superoxide: caloric restriction mimetics inhibiting age-related superoxide in yeast. superoxide response (% of plate mean), % at 10 µM. AID 2690. 0.18% of 330,000 active. S. cerevisiae aged cells, superoxide DHE fluorescence; active compounds read low;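 active = superoxide response under a set limit, about three screen SD below normal, cut at about 65% in these data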;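 note: yeast aged for seven days with compound at 30 °C before DHE staining; 100% = average MFI of all compound-treated wells on the plate with controls excluded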
T cruzi inh: blocks replication of Trypanosoma cruzi; 1.4% of 300,000 active; AID 1885; inhibition, % (no concentration beside the values); T. cruzi beta-gal in NIH3T3, luminescence, 90 h;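 active = mean inhibition across valid replicates above about 55%, limit read from the data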;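 note: signal also drops with host cell toxicity which is not excluded here; 0% = plate median of DMSO wells and 100% = zero luminescence signal; higher percent means less beta-gal luminescence so fewer parasites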
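Test system: β-gal T. cruzi (Tulahuen C4) inside NIH/3T3 cells / Quantity: 5,000 cells/well / Measured by: luminescence from GalScreen with 0.05% NP40, read after 60 min / Medium: DMEM plus 2% FBS / Measure: parasite load inhibition, % / Reagent: Tulahuen C4 trypomastigotes, 5000/well / Schedule: co-culture of at least 90 h after 3 h attachment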
AI-2 QS mod: modulates the Vibrio harveyi AI-2 quorum sensing system. Vibrio harveyi JMH597 AI-2 luminescence/OD600 ratio, 9 h; active compounds read low; strain lacks LuxN and CqsS sensors; 0 = neutral-control median. activity change, % at 7.5 µM. 0.4% of 300,000 active; in the data active = activity change below about -75%, passing the limit was not always enough;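 note: luminescence divided by OD600 gain over 9 h not by final OD600 alone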
V-ATPase pHluor: alters yeast V-ATPase proton transport; S. cerevisiae, pHLuorin cytosolic pH fluorescence; response, % at 10 µM; 0.37% of 350,000 active; AID 504577; in the data active = response mostly above about 7.3%, no sharp cut-off; inactive = mostly below about 5.4%; note: actives read high
CendR NRP1 mod: NRP-1/CendR interaction modulation; FAM-RPARPAR peptide binding to NRP-1, fluorescence polarization; inhibition, % at 25 µM; 0.85% of 360,000 active; O14786;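 active = inhibition or corrected inhibition above about 18%, plus a signal ratio from 0.5 to 1.5, limit read from the data, passing the limit was not always enough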
HIF act: HIF pathway transcriptional activation | 0.32% of 300,000 active | activation, % at 7.5 µM (by protocol) | U2OS HRE-luciferase reporter, luminescence; normalized: DMSO 0%, desferrioxamine 100%;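 active = mean activation of at least 10% of the iron chelator positive control signal, with at least half of replicates also reaching 10%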
Active calls of the source: *; i = inactive; ? = inconclusive; / = no result given.

SMILES	Yeast superoxide	T cruzi inh	AI-2 QS mod	V-ATPase pHluor	CendR NRP1 mod	HIF act
CCc1ccccc1NC(=O)c1cc(-c2ccco2)on1	115	1	18	-8	-5	0
CC1(C)NC(=O)N(CCCCOc2cccc(C(F)(F)F)c2)C1=O	100	3	18	15*	1	0
O=S(=O)(c1ccc2[nH]c3c(c2c1)CCCC3)N1CCCCC1	98	1	20	6	1	0
COc1ccc(N2CCN(C(=O)COCc3cc(-c4ccc5c(c4)OCO5)on3)CC2)cc1	95	-3	25	10	4	0
Cc1ccc(-c2nnn(CC(=O)O)n2)cc1	90	-5	22	0	-1	0
NC(=O)C1=C[C@H](C2CCCCC2)C[C@H](OCc2ccc(CO)cc2)O1	94	-14	-3	0	28*	6
COc1ccc(CC(=O)OCC(=O)c2ccc(OC)c(OC)c2)cc1	86	/	/	2	17*	/
Cc1ccc(-c2nc3c(c(=O)[nH]c(=O)n3CC(C)C)n2CC(C)C)cc1[N+](=O)[O-]	94	58*	13	2	-6	-1
CCN(CC)CCCNC(=O)c1ccc(OCC(=O)Nc2ccccc2C(F)(F)F)c(OC)c1	111	55*	12	-1	4	0
CN(C)C(=O)/C(=C/c1cn(-c2ccccc2)nc1-c1cccc([N+](=O)[O-])c1)NC(=O)c1ccccc1	104	20	24	1	0	0
CCn1cc(C(=O)N2CCN(C(=O)c3ccco3)CC2)c2cc(OC)c(OC)cc2c1=O	103	-9	-4	-1	24*	-37
C/C(=N/NC(=O)c1cccs1)c1cccc(N)c1	115	-8	16	0	-7	4
Cc1ccccc1NC(=O)CCC(=O)N/N=C/c1cc([N+](=O)[O-])ccc1O	97	-28	-109*	1	-13	1
O=C(N/N=C/c1ccc([N+](=O)[O-])s1)c1cccc(Br)c1	110	93*	-48	1	-7	-2
CCCc1nnc(NC(=O)c2cc3ccccc3oc2=O)s1	103	-3	27	0	26*	0
COc1cnc(-c2ccccn2)nc1Oc1ccccc1	101	-1	26	4	-14	0
Cc1nn(C)c(Cl)c1CN1CCCC(CCC(=O)NCc2ccccc2F)C1 (stereo unspecified)	115	60*	33	0	-6	0
Cc1cccc2sc(NNC(=O)c3ccc(S(=O)(=O)N4CC(C)CC(C)C4)cc3)nc12 (stereo unspecified)	108	66*	102	6	-9	6
c1ccc(CCc2ccncc2)cc1	107	56*	8	-3	6	0
O=C(COC(=O)c1cc(Cl)nc(Cl)c1)NC1CCCCCC1	111	/	/	7	3	/
CC(C)(C)C1=CC(=O)C(=O)C(C(C)(C)C)=C1	88	74*	-1	10	4	0
CCOc1cc(CNc2ccc(N(C)C)cc2)cc(Br)c1OCC(=O)NC(C)(C)C	89	50	44	-2	5	0
CNC(=O)c1nnsc1S(=O)c1ccc(Cl)cc1 (stereo unspecified)	/	60*	?	-2	8	0
COc1cc(C2c3cc4c(cc3OC(NNC(N)=O)C2C)OCO4)cc(OC)c1OC (stereo unspecified)	/	/	/	0	8	/
CCOC(=O)C1CCCN(Cc2ccc(O)c(OC)c2)C1 (stereo unspecified)	112	58*	4	1	14	0
SMILES	Yeast superoxide	T cruzi inh	AI-2 QS mod	V-ATPase pHluor	CendR NRP1 mod	HIF act
Cn1ccsc1=NC(=O)c1ccccc1F	88	-5	14	2	-12	0
CCNc1ccc(C(=O)OCC(=O)NCc2ccc(C)cc2)cc1[N+](=O)[O-]	89	-2	18	-1	0	0
CN1CCN(S(=O)(=O)c2ccc(C3CCCCC3)cc2)CC1	/	/	/	-1	2	/
COc1ccc(-c2ccc([C@H]3[C@@H]4C=CCC[C@@]4(C)C(=O)N3Cc3ccccc3)c(F)c2)cc1OC	/	67*	12	-3	8	-2
COc1cc(CNC(C)(C)CO)cc(Br)c1OCc1ccc(Cl)cc1	102	39	13	-2	30*	-2
COc1cccc(CNc2ccc3c(c2)CCC3)c1	107	60*	12	3	-23	1
O=C(COC(=O)COc1ccccc1Cl)Nc1ccccc1OC(F)F	110	-9	27	0	0	0
CC(C)(C)OC(=O)[C@H](NC(=O)OCc1ccccc1)c1ccccc1	102	/	/	-1	0	/
O=C(O)CCCC(=O)NCCc1cccc(Cl)c1	100	-8	26	4	10	-1
NCCc1c(-c2ccccc2)n(-c2ccccc2)c2ccccc12	/	64*	5	-2	10	-2
O=c1c2ccc([N+](=O)[O-])cc2ncn1CCOc1cccc(Br)c1	91	67*	-1	-1	-17	0
Cn1c(=O)n(C)c2cc(S(=O)(=O)N3CCCCC3)ccc21	106	4	15	7	7	0
CCc1ccc(OCC(=O)NNC(=S)NC(=O)C2CCCCC2)c(Br)c1	110	-17	101	2	-4	0
CC(C)(C)c1ccc(C(=O)c2c[nH]c(C(=O)O)c2)cc1	110	-23	17	-2	-4	1
Cc1cccc(CSc2nc3c(c(-c4cccs4)c2C#N)CN(C)CC3)c1	104	58*	14	-2	-16	0
CC1S/C(=N/N=C2CCCCC2)NC1=O (stereo unspecified)	106	-9	39	-1	-1	0
Nn1c(SCC(=O)NCCC2=CCCCC2)nnc1C(F)(F)F	88	-7	28	2	28*	0
CCCCCCCCCC(=O)OCC(O)CO (stereo unspecified)	83	-13	17	0	-1	0
Cc1ccc(C)c2[nH]c(=O)c(CN(Cc3nnnn3C3CCCCC3)CC3CCCO3)cc12 (stereo unspecified)	97	26	9	-1	-11	0
C/C(=N\Nc1nc(N2CCCCC2)nc(N2CCOCC2)n1)c1ccccc1O	93	55*	32	0	6	0
CC1(C)CC(NC(=S)NC2CC2)CC(C)(C)N1	77	2	-4	1	5	-24
O=C1C(Cl)=C(NCCN2CCCCC2)C(=O)c2ccccc21	92	67*	23	-1	17	-2
CCOC(=O)c1c(C)c(C(=O)NCc2cccs2)c(C)n1CC	109	-13	1	-1	2	0
CCOC(=O)/C(=C\c1cccnc1)C(=O)c1cc(C(C)=O)c(Nc2ccccc2)s1	92	54	50	-2	-7	0
